Measured values: ChEMBL document CHEMBL1123428, “In vitro labeling of serotonin-S2 receptors: synthesis and binding characteristics of [3H]-7-aminoketanserin” (J Med Chem, 1986)

How the values were obtained:
[1] = species on record: Rattus norvegicus; experiment: Compound was evaluated for its activity at solubilized receptor (CHAPS/salt-solubilized preparation) from rat frontal cortex; assay type: functional, organism-based; settings: for IC50: Rattus norvegicus, Frontal cortex
[2] = species on record: Rattus norvegicus; experiment: Compound was evaluated for its activity at membrane-bound receptor (M+L+P fraction) from rat frontal cortex; assay type: functional, organism-based; settings: for IC50: Rattus norvegicus, Frontal cortex
[3] = Half life time was determined; assay type: ADME
Outline: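 Kinetics of [3H]-7-aminoketanserin at rat frontal cortex receptors, membrane-bound (M+L+P) or CHAPS/salt-solubilized. Association ran for 20 min. Dissociation was started by adding a 1000-fold excess of pipamperone and treated as first-order. Means ± SD of independent triplicate experiments.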

[4] = biological target: T1, Adrenergic receptor alpha-1 (Rattus norvegicus, UniProt P15823+P23944+P43140); experiment: Compound was evaluated for binding activity against [3H]-WB- 4101 as radioligand for alpha-1 adrenergic receptor; assay type: protein assay
T1 sequence (P15823 whole entry): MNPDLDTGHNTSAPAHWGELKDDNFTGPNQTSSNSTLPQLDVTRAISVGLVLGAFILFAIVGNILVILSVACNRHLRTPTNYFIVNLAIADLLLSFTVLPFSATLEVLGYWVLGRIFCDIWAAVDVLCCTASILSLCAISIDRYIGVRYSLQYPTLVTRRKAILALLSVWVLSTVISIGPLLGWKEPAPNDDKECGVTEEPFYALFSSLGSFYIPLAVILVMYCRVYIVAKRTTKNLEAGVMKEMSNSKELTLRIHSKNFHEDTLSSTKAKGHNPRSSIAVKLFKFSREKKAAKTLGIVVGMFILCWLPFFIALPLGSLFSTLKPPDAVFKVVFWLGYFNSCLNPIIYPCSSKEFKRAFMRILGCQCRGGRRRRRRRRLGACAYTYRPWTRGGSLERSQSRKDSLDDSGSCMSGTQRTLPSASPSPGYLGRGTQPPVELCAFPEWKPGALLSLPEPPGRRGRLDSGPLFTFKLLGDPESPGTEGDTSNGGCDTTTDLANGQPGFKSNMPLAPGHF
T1 sequence (P23944 whole entry): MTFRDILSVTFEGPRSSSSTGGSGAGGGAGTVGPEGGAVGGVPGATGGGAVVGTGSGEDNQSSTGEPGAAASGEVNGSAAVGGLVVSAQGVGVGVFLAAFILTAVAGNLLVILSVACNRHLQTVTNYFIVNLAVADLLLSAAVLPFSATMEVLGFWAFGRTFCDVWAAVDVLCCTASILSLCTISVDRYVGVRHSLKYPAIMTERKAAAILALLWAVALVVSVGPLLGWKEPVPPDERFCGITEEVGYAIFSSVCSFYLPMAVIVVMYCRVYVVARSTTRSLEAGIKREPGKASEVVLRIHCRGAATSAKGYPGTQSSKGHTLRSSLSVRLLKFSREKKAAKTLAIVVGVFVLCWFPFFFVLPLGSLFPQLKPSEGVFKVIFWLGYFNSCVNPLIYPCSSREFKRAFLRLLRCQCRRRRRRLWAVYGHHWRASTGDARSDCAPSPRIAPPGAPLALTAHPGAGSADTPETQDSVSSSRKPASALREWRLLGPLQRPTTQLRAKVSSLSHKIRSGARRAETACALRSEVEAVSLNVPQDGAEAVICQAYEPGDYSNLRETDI
T1 sequence (P43140 whole entry): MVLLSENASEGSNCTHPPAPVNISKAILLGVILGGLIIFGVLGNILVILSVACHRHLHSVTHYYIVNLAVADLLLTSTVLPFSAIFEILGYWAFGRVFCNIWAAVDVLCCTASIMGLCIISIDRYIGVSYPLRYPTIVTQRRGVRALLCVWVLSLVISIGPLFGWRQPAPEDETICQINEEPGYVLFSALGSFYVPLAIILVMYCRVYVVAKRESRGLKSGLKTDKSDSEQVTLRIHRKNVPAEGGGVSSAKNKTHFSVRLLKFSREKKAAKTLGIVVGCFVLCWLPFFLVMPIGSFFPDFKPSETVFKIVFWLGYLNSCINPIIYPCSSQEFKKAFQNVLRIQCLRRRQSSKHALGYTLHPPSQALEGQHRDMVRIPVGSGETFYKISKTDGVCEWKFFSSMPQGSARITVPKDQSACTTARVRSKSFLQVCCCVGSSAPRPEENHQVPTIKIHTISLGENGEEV
Outline: (§1)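 Filtration binding technique applied to rat or guinea pig brain tissue. Tissues, buffers, radioligands and incubation conditions per earlier methods. Ki computed using radioligand KD values from the literature.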

[5] = biological target: T2, Adrenergic receptor alpha-2 (Rattus norvegicus, UniProt P22086+P19328+P22909); experiment: Compound was evaluated for binding activity against [3H]clonidine as radioligand for alpha-2 adrenergic receptor; assay type: protein assay; outline: as §1
T2 sequence (P22086 whole entry): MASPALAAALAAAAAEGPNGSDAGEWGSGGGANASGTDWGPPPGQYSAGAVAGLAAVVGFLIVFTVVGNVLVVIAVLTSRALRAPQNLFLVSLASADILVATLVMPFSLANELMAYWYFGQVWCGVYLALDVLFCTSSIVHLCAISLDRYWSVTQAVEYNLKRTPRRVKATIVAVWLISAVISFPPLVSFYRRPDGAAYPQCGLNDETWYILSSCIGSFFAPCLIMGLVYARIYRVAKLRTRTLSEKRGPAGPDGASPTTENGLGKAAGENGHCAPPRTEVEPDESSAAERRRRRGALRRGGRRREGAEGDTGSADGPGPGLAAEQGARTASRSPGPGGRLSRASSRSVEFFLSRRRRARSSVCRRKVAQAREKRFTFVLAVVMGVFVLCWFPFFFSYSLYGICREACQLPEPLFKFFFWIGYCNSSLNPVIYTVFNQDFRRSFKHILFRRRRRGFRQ
T2 sequence (P19328 whole entry): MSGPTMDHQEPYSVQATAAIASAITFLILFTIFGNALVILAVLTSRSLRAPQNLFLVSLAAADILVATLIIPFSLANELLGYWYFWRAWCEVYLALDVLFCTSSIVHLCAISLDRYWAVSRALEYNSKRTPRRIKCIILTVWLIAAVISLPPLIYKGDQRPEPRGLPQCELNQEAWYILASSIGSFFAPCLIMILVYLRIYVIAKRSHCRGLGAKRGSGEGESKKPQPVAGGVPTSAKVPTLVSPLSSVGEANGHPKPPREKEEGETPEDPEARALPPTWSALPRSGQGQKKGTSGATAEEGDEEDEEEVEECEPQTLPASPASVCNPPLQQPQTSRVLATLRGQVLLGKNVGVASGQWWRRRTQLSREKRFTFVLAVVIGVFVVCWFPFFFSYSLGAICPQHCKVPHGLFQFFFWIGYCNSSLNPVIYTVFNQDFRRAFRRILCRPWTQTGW
T2 sequence (P22909 whole entry): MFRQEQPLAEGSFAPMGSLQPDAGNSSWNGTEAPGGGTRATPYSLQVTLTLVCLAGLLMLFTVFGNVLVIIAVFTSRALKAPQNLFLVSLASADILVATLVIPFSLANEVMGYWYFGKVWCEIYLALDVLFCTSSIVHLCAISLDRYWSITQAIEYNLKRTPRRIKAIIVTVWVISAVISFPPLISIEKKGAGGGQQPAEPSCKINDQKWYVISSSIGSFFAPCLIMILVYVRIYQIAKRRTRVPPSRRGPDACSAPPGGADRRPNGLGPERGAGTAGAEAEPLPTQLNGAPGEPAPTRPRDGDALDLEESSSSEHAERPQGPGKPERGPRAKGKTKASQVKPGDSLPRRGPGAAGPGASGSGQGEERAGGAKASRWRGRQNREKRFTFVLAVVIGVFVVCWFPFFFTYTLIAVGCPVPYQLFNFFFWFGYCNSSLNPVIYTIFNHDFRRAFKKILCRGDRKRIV

[6] = biological target: Adrenergic receptor beta (Rattus norvegicus, UniProt P18090+P10608+P26255); experiment: Compound was evaluated for binding activity against [3H]dihydroalprenolol as radioligand for beta adrenergic receptor; assay type: protein assay; outline: as §1
[7] = biological target: Histamine H1 receptor (Rattus norvegicus, UniProt P31390); experiment: Compound was evaluated for binding activity against [3H]pyrilamine as radioligand for Histamine H1 receptor; outline: as §1
Sequence of Histamine H1 receptor (P31390 whole entry): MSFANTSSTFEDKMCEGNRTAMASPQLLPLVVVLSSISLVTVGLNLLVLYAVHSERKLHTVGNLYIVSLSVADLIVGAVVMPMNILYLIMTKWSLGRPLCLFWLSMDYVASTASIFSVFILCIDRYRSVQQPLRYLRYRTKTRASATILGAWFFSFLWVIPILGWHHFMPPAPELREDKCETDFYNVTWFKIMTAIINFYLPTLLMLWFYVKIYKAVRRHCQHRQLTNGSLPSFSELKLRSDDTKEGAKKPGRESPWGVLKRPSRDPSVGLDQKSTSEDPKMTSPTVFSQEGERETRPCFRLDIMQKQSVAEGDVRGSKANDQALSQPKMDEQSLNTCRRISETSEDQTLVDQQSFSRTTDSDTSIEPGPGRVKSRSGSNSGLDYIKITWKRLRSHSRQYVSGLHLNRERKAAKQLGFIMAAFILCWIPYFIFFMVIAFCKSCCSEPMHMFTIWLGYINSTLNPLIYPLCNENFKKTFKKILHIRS

[8] = Compound was evaluated at membrane-bound receptor (M+L+P fraction) from rat frontal cortex; assay type: tissue-based
Outline: (§2)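 Rat frontal cortex (M+L+P) fraction, diluted 1:100 w/v, in 50 mM Tris-HCl pH 7.7. Incubated 15 min at 37 °C with 1 nM [3H]-7-aminoketanserin (final) and unlabeled drug. Stopped by rapid GF/B filtration with two ice-cold buffer rinses, then scintillation counting. IC50 from two experiments in triplicate; Ki by Cheng-Prusoff.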

[9] = species on record: Rattus norvegicus; experiment: (§3) Number of binding sites of the receptor was determined
Outline: (§4)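 Saturation binding of [3H]-7-aminoketanserin to rat frontal cortex (M+L+P) fraction (three experiments) or solubilized preparation (two experiments), each in triplicate. Specific binding is total minus binding with a 1000-fold methysergide excess. Bmax and KD taken from computer-fitted Scatchard plots.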

[10] = Binding affinity for membrane-bound 5-HT-S2 receptor; design: species or system Rattus norvegicus; outline: as §2
[11] = biological target: T3, Serotonin 1 (5-HT1) receptor (Rattus norvegicus, UniProt P28564+P30940+P19327+P28565); experiment: Compound was evaluated for binding activity against [3H]-5-HT as radioligand for serotonin S1 receptor; assay type: protein assay; outline: as §1
[12] = biological target: T3, Serotonin 1 (5-HT1) receptor; experiment: Compound was evaluated for binding activity against [3H]5-HT as radioligand for serotonin S1 receptor; assay type: protein assay; outline: as §1
[13] = Binding affinity for detergent solubilized 5-HT-S2 receptor; design: species or system Rattus norvegicus
Outline: (§5)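 Rat frontal cortex microsomal fraction solubilized for 12 min at 4 °C in CHAPS/NaCl medium (13.6 mM CHAPS, 2.8 M NaCl, pH 7.2), centrifuged at 180000 g, and supernatant diluted to 1:16 w/v. Incubated 15 min at 30 °C with 2 nM [3H]-7-aminoketanserin (final) and drug. Free ligand removed by charcoal/BSA, supernatant counted. IC50 from two triplicate experiments; Ki by Cheng-Prusoff.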

[14] = Compound was evaluated at solubilized receptor (CHAPS/salt-solubilized preparation) from rat frontal cortex; assay type: tissue-based; outline: as §5
[15] = species on record: Rattus norvegicus; experiment: as §3; outline: as §4; remark: listed apart in the source
[16] = biological target: D(2) dopamine receptor (Rattus norvegicus, UniProt P61169); experiment: Compound was evaluated for binding activity against [3H]haloperidol as radioligand for Dopamine receptor D2; outline: as §1
Sequence of D(2) dopamine receptor (P61169 whole entry): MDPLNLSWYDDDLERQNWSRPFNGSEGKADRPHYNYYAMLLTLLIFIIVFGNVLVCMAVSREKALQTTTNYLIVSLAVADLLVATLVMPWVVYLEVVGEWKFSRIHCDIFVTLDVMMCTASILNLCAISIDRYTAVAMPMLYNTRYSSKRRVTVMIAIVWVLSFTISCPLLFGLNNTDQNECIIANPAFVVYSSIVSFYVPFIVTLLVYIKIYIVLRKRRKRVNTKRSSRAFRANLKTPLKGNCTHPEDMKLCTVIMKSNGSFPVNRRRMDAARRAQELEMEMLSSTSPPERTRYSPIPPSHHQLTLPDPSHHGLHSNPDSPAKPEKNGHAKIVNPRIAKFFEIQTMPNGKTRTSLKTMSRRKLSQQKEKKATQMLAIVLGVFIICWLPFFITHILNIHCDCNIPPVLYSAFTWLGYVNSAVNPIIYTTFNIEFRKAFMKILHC

[17] = biological target: Muscarinic acetylcholine receptor; experiment: Compound was evaluated for binding activity against [3H]dexetimide as radioligand for muscarinic-acetylcholine receptor; assay type: protein assay; outline: as §1
[18] = biological target: Serotonin 2 (5-HT2) receptor (Rattus norvegicus, UniProt P30994+P08909+P14842); experiment: Evaluated for binding activity against [3H]ketanserin as radioligand for 5-hydroxytryptamine 2 receptor; assay type: protein assay; outline: as §1

## CN(C)CCc1c[nH]c2ccc(O)cc12 [BUFOTENINE]
[1]
  Ki: 6300 nM
  IC50: 12600 nM
[2]
  Ki: 341 nM
  IC50: 1320 nM

## O=C(c1ccc(F)cc1)C1CCN(CCn2c(=O)[nH]c3ccccc3c2=O)CC1 [KETANSERIN]
[1]
  Ki: 3.97 nM
  IC50: 7.94 nM
[2]
  Ki: 0.68 nM
  IC50: 2.63 nM

## Nc1ccc2c(=O)n(CCN3CCC(C(=O)c4ccc(F)cc4)CC3)c(=O)[nH]c2c1
[3]
  T1/2: 12.4 min
  half-life: 7.8 min
[4]
  -Log IC50: 7.82
  Ki: 5.49 nM
[5]
  -Log IC50: < 6
[6]
  -Log IC50: < 6
[7]
  IC50: 2.24 nM
  Ki: 1.22 nM
[8]
  -Log IC50: 8.86
  Ki: 0.36 nM
[9]
  Bmax: 37 fmol/mg
[10]
  Kd: 0.35 nM
[11]
  -Log IC50: 5.25
[12]
  Ki: 4416 nM
[13]
  Kd: 2.03 nM
[14]
  -Log IC50: 8.35
  Ki: 2.23 nM
[15]
  Bmax: 4.18 fmol/mg
[16]
  IC50: 417 nM
  Ki: 164 nM
[17]
  -Log IC50: < 6
[18]
  -Log IC50: 9.25
  Ki: 0.17 nM

## COc1ccc(CN(CCN(C)C)c2ccccn2)cc1 [PYRILAMINE]
[1]
  Ki: 9980 nM
  IC50: 20000 nM
[2]
  Ki: 1030 nM
  IC50: 3980 nM

## NCCc1c[nH]c2ccc(O)cc12 [SEROTONIN]
[1]
  Ki: 14100 nM
  IC50: 28200 nM
[2]
  Ki: 919 nM
  IC50: 3550 nM

## O=c1[nH]c2ccccc2n1CCCN1CCC(n2c(=O)[nH]c3cc(Cl)ccc32)CC1 [DOMPERIDONE]
[1]
  Ki: 998 nM
  IC50: 2000 nM
[2]
  Ki: 152 nM
  IC50: 589 nM

## NC(=O)C1(N2CCCCC2)CCN(CCCC(=O)c2ccc(F)cc2)CC1 [PIPAMPERONE]
[1]
  Ki: 9.53 nM
  IC50: 19.1 nM
[2]
  Ki: 1.39 nM
  IC50: 5.37 nM

## Cc1nc2ccccn2c(=O)c1CCN1CCC(C(=O)c2ccc(F)cc2)CC1 [PIRENPERONE]
[1]
  Ki: 3.54 nM
  IC50: 7.08 nM
[2]
  Ki: 0.47 nM
  IC50: 1.82 nM

## (-)-BUTACLAMOL
[1]
  -Log IC50: 4.56
  Ki: 13800 nM
[2]
  -Log IC50: 4.9
  Ki: 3260 nM

## CN1CCN2c3ccccc3Cc3ccccc3C2C1 (stereo unspecified) [MIANSERIN]
[1]
  Ki: 13.5 nM
  IC50: 26.9 nM
[2]
  Ki: 3.04 nM
  IC50: 11.7 nM

## COc1cc2nc(N3CCN(C(=O)c4ccco4)CC3)nc(N)c2cc1OC [PRAZOSIN]
[1]
  Ki: 19900 nM
  IC50: 39800 nM
[2]
  Ki: 11600 nM
  IC50: 44700 nM

## Cc1nc2sccn2c(=O)c1CCN1CCC(=C(c2ccc(F)cc2)c2ccc(F)cc2)CC1 [RITANSERIN]
[1]
  Ki: 7.06 nM
  IC50: 14.1 nM
[2]
  Ki: 0.9 nM
  IC50: 3.47 nM

## COc1cccc(OC)c1OCCNCC1COc2ccccc2O1 (stereo unspecified)
[1]
  Ki: 3880 nM
  IC50: 7760 nM
[2]
  Ki: 697 nM
  IC50: 2690 nM
